The results in this text go back to ChEMBL document CHEMBL1154141, “Meroditerpenoids and derivatives from the brown alga Cystoseira baccata and their antifouling properties” (J Nat Prod, 2008).

One series deals with Cylindrotheca closterium. As to the kind of experiment: Antimicrobial activity against Cylindrotheca closterium AC 170 after 48 hrs. The series is classed as functional, organism-based. An outline of the steps: (§1)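 Microalgal cultures (0.4 μg/mL chlorophyll A) in F/2 medium were incubated with compound for 48 h at 18 °C under a 15:9 light:dark cycle with cool-white fluorescent light at 54 μmol photons/m²·s. Relative optical density at 600 nm gave the MIC versus a seawater control.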

Series [1] deals with Pseudoalteromonas distincta. The series can be described thus: Antibacterial activity against Pseudoalteromonas elyakovii ATCC 700519 after 48 hrs by microtiter broth dilution method. Format: functional. Conditions: ATCC 700519, 48 h. The method in brief:
(§2)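 Marine bacterial strains at 2×10^8 cells/mL were exposed to compound for 48 h at 25 °C in Mueller Hinton broth supplemented with NaCl (15 g/L). MIC was set by microtiter broth dilution against a culture-medium control.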
On the technique in general: Dilution methods test growth across graded concentrations, often in twofold steps.

The subject of a further series is Vibrio aestuarianus. As to the kind of experiment: Antibacterial activity against Vibrio aestuarianus ATCC 35048 after 48 hrs by microtiter broth dilution method. The series is classed as functional. Conditions: ATCC 35048, 48 h. The method in brief: as §2
The test system of another series is Polaribacter irgensii. As to the kind of experiment: Antibacterial activity against Polaribacter irgensii ATCC 700398 after 48 hrs by microtiter broth dilution method. Format: functional. Conditions: ATCC 700398, 48 h. An outline of the steps: as §2
A further series concerns Salmonella typhimurium. As to the kind of experiment: Antibacterial activity against Salmonella Typhimurium ATCC 35986 after 48 hrs by microtiter broth dilution method. The series is classed as functional, Salmonella enterica subsp. enterica serovar Typhimurium. Conditions: Salmonella enterica, ATCC 35986, 48 h. An outline of the steps: (§3)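 Terrestrial bacterial strains at 2×10^8 cells/mL were incubated with compound for 48 h at 25 °C in trypsic soy broth. MIC was read by microtiter broth dilution against a culture-medium control.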

The subject of a further series is Escherichia coli. The series can be described thus: Antibacterial activity against Escherichia coli ATCC 35049 after 48 hrs by microtiter broth dilution method. Conditions: ATCC 35049, 48 h. The series is classed as functional. An outline of the steps: as §3
The subject of another series is Bacillus subtilis. The series can be described thus: Antibacterial activity against Bacillus subtilis ATCC 55572 after 48 hrs by microtiter broth dilution method. Conditions: ATCC 55572, 48 h. The series is classed as functional. The method in brief: as §3
Series [2] deals with Exanthemachrysis gayraliae. The series can be described thus: Antimicrobial activity against Exanthemachrysis gayraliae AC 15 after 48 hrs. The series is classed as functional. The method in brief: as §1
For a further series, the system named is Sargassum muticum. The series can be described thus: Antimicrobial activity against Sargassum muticum after 48 hrs. The series is classed as functional, organism-based. The method in brief:
(§4)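 Spores (3000 spores/mL) in F/2 medium were exposed to compound for 48 h at 18 °C under a 15:9 light:dark cycle with cool-white fluorescent light at 54 μmol photons/m²·s. Germination and attachment rates were then scored.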

A further series has as its system Ulva intestinalis. As to the kind of experiment: Antimicrobial activity against Ulva intestinalis after 48 hrs. Format: functional, organism-based. The method in brief: as §4
Series [3] in a line: Inhibition of Mytilus edulis phenoloxidase after 2 hrs. The method in brief:
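Purified mussel phenoloxidase was preincubated with compound for 2 h. Activity was then followed as the rise in absorbance at 475 nm with L-Dopa (10 mM) as substrate, and percent inhibition was calculated against the control.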

The nature of series [4]: Toxicity against Echinus esculentus larvae after 48 hrs. An outline of the steps: (§5)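 Larvae incubated with compounds at 0.5, 1, 2.5, 5, 10, 25, 50 and 100 μg/mL, 10–15 larvae per well in 2 mL solution. Viable larvae counted after 48 h exposure. LC50 is the concentration giving 50% mortality relative to control, derived by curve fitting. Six replicates per test and control, with two batches of organisms.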

The nature of series [5]: Toxicity against Crassostrea gigas larvae after 48 hrs. The method in brief:
as §5

The next series relates to Chrysotila roscoffensis. As to the kind of experiment: Antimicrobial activity against Pleurochrysis roscoffensis AC 238 after 48 hrs. Format: functional, organism-based. The method in brief: as §1

In brackets after ≈: the same amount, converted by molar mass. Activity calls are given as the source filed them. The rule behind the calls is not given here.

Broadly, the MIC is the lowest concentration that inhibits growth of the organism. Read a high MIC as a need for much substance. A word on the IC50: it is the concentration at which inhibition is half-maximal. A low value points to inhibition by little substance. The term LC50 denotes the concentration that kills 50% of the test population. As to `COc1cc(C)c2c(c1)C=C[C@](C)(CC1=C(CC(C)(C)O)C(=O)[C@@]3(C)CCC[C@]3(C)C1)O2`, the outcome (in the series on Cylindrotheca closterium; in series [2]; in the series with Chrysotila roscoffensis) was inactive. Besides, the minimum inhibitory concentration (MIC) (in series [1]; in the series on Vibrio aestuarianus; against Polaribacter irgensii; against Salmonella typhimurium; with Escherichia coli; in the series with Bacillus subtilis) was greater than 100 µg/mL each time. For the same compound, the IC50 in the series on Sargassum muticum was 2.5 µg/mL (≈ 5.7 µM); in the series on Ulva intestinalis, greater than 100 µg/mL; in series [3], 1 µg/mL (≈ 2.28 µM). Besides, the 50% lethal concentration (LC50) at 48 h in [4] and in [5] was greater than 100 µg/mL in each case.
As to `COc1cc(C)c(O)c(C/C=C(\C)C[C@]2(O)C[C@@]3(C)CCC[C@]3(C)C(=O)[C@@H]2CC(C)(C)O)c1`, the result (in the series with Cylindrotheca closterium; in [2]; with Chrysotila roscoffensis) was inactive. For the same compound, the minimum inhibitory concentration (MIC) (in series [1]; with Vibrio aestuarianus; against Polaribacter irgensii; with Salmonella typhimurium; with Escherichia coli; against Bacillus subtilis) was greater than 100 µg/mL each time. In addition, the LC50 at 48 h in [4] and in series [5] was greater than 100 µg/mL each time.
Regarding `CC1=C(CC(C)(C)O)C(=O)[C@@]2(C)CCC[C@]2(C)C1`, the result with Cylindrotheca closterium and in the series on Chrysotila roscoffensis was inactive. Besides, the MIC (in series [1]; in the series on Vibrio aestuarianus; against Polaribacter irgensii; against Salmonella typhimurium; against Escherichia coli; against Bacillus subtilis) was greater than 100 µg/mL each time. In [2] (AC 15, 48 h), this compound gave an MIC of 1 µg/mL (≈ 3.99 µM). Further, the IC50 (with Sargassum muticum; in the series with Ulva intestinalis; in [3]) was 1 µg/mL (≈ 3.99 µM) throughout. Moreover, the LC50 at 48 h in [4] and in [5] was greater than 100 µg/mL throughout.
With `COc1cc(C)c(O)c(C/C=C(\C)CC2=C(CC(C)(C)O)C(=O)[C@@]3(C)CCC[C@]3(C)C2)c1`, the outcome (in the series with Cylindrotheca closterium; in series [2]; in the series with Chrysotila roscoffensis) was inactive. Also, the MIC (in [1]; against Vibrio aestuarianus; in the series with Polaribacter irgensii; against Salmonella typhimurium; against Escherichia coli; against Bacillus subtilis) was greater than 100 µg/mL in each case. In addition, the LC50 at 48 h in series [4] and in series [5] was greater than 100 µg/mL in each case.
In the case of `CC(=O)/C=C1\C[C@@]2(C)CCC[C@]2(C)C2=C1CC(C)(C)O2`, the outcome (in the series on Cylindrotheca closterium; in [2]; in the series with Chrysotila roscoffensis) was inactive. Besides, the minimal inhibitory concentration (MIC) (in [1]; with Vibrio aestuarianus; with Polaribacter irgensii; with Salmonella typhimurium; against Escherichia coli; in the series on Bacillus subtilis) was greater than 100 µg/mL throughout. Further, the values for the IC50 (with Sargassum muticum; with Ulva intestinalis; in [3]) were greater than 100 µg/mL, 2.5 µg/mL (≈ 9.11 µM) and 2.5 µg/mL (≈ 9.11 µM), respectively. Further, the LC50 at 48 h in [4] and in series [5] was greater than 100 µg/mL in each case.
Regarding `COc1cc(C)c2c(c1)C=C[C@@](C)(CC1=C(CC(C)(C)O)C(=O)[C@@]3(C)CCC[C@]3(C)C1)O2`, the outcome (in the series with Cylindrotheca closterium; in [2]; in the series with Chrysotila roscoffensis) was inactive. In addition, the minimal inhibitory concentration (MIC) (in [1]; in the series on Vibrio aestuarianus; in the series with Polaribacter irgensii; with Salmonella typhimurium; against Escherichia coli; in the series with Bacillus subtilis) was greater than 100 µg/mL each time. In addition, the LC50 at 48 h in series [4] and in series [5] was greater than 100 µg/mL throughout.
